Legend:
Type in all cases: cell-based
[1] = system: MCF-7 human breast cancer cells; assay: SRB cytotoxicity assay, MCF-7 cells; details: for IC50: MCF7, 48 h, read-out: IC50 against MCF-7 cells
Method in brief: (§1)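 Cells from ATCC, seeded at about […] in fresh medium at 37 ᵒC and <5% CO2. After 24 h, a DMSO series of test compound (up to 100 μg/mL) was added, then incubated 48 h. Read-out was A570, with DMSO control set as 100% viability.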

[2] = system: A-549 (Lung) human cancer cells; assay: SRB cytotoxicity assay, A-549 cells; details: A549, read-out: % Viability of cancer cells A-549
Method in brief: as §1

[3] = system: HEPG-2 (Liver) human cancer cells; assay: SRB cytotoxicity assay, HEPG-2 cells
Method in brief: as §1

[4] = system: HCT-116 (Colon) human cancer cells; assay: SRB cytotoxicity assay, HCT-116 cells; details: HCT-116, read-out: % Viability of cancer cells HCT-116
Method in brief: as §1

[5] = MCF7, read-out: % Viability of cancer cells MCF-7
[6] = HepG2, read-out: % Viability of cancer cells HEPG-2

COc1ccc(OC)c(NC(=S)NN=Cc2ccccn2)c1 [HL^2, 4-(2,5-Dimethoxyphenyl)-1-((pyridin-2-yl)methylene)thiosemicarbazide]
IC50 [1]: 145 µM

O=[N+]([O-])c1ccc(NC(=S)NN=Cc2ccccn2)cc1 [HL^1, 4-(4-Nitrophenyl)-1-((pyridin-2-yl)methylene)thiosemicarbazide]
IC50 [1]: 52.4 µM
viability at 41.5 µM [1, 5]: 60%
viability at 83 µM [1, 5]: 26.4%
viability at 124.5 µM [1, 5]: 23.2%
viability at 166 µM [1, 5]: 9.6%
viability at 41.5 µM [2]: 71.9%
viability at 83 µM [2]: 70.7%
viability at 124.5 µM [2]: 69.6%
viability at 166 µM [2]: 64.1%
IC50 ([3]; HepG2, 48 h, read-out: IC50 against HEPG-2 cells): 80 µM
viability at 41.5 µM [3, 6]: 76%
viability at 83 µM [3, 6]: 48%
viability at 124.5 µM [3, 6]: 39.2%
viability at 166 µM [3, 6]: 33.2%
viability at 41.5 µM [4]: 80%
viability at 83 µM [4]: 76%
viability at 124.5 µM [4]: 63.6%
viability at 166 µM [4]: 60.4%

COc1cccc2c1C(=O)c1c(O)c3c(c(O)c1C2=O)C[C@@](O)(C(=O)CO)C[C@@H]3O[C@H]1C[C@H](N)[C@H](O)[C@H](C)O1 [Doxorubicin, doxorubicin, reference compound]
IC50 [1]: 9.66 µM
